Active and inactive are the calls of the source. No cut-off for these calls is given here.
Key:
[1] = biological target: T1, C-X-C chemokine receptor type 4 (Homo sapiens, UniProt P61073); assay: Antagonist activity against human recombinant CXCR4 expressed in CHO cells assessed as inhibition of human SDF1-alpha-stimulated calcium mobilization; assay type: functional, cell-based
Procedure, shortened: (§1)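 Human chemokine receptor-overexpressing CHO cells were stimulated with the matching human endogenous ligand, and calcium mobilization was read out. Library members were tested at 30 µM. Crude products were dissolved in DMSO as 10 mM stocks and used without further purification.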

[2] = tested on: Human immunodeficiency virus 1; assay: Antiviral activity against T cell tropic HIV1 X4; assay type: functional, organism-based
[3] = biological target: T2, C-C chemokine receptor type 2 (Homo sapiens, UniProt P41597); assay: Antagonist activity against human recombinant CCR2 expressed in CHO cells assessed as inhibition of human MCP1-stimulated calcium mobilization; assay type: functional, cell-based; procedure, shortened: as §1
[4] = biological target: T3, C-C chemokine receptor type 5 (Homo sapiens, UniProt P51681); assay: Antagonist activity against human recombinant CCR5 expressed in CHO cells assessed as inhibition of human MIP-1-alpha-stimulated calcium mobilization; assay type: functional, cell-based; procedure, shortened: as §1
[5] = biological target: T2, C-C chemokine receptor type 2; assay: Inhibition of radio-isotope labeled MCP1 binding to human recombinant CCR2
[6] = biological target: C-C chemokine receptor type 4 (Homo sapiens, UniProt P51679); assay: Antagonist activity against human recombinant CCR4 expressed in CHO cells assessed as inhibition of human […]-stimulated calcium mobilization; assay type: functional, cell-based; procedure, shortened: as §1
[7] = biological target: T1, C-X-C chemokine receptor type 4; assay: Inhibition of radio-isotope labeled SDF1-alpha binding to human recombinant CXCR4
[8] = biological target: T3, C-C chemokine receptor type 5; assay: Inhibition of radio-isotope labeled MIP1-alpha binding to human recombinant CCR5
[9] = biological target: Sigma non-opioid intracellular receptor 1 (Homo sapiens, UniProt Q99720); assay: Binding affinity to sigma receptor
[10] = biological target: Muscarinic acetylcholine receptor M3 (Homo sapiens, UniProt P20309); assay: Binding affinity to muscarinic M3 receptor
Sequence of Muscarinic acetylcholine receptor M3 (P20309 whole entry): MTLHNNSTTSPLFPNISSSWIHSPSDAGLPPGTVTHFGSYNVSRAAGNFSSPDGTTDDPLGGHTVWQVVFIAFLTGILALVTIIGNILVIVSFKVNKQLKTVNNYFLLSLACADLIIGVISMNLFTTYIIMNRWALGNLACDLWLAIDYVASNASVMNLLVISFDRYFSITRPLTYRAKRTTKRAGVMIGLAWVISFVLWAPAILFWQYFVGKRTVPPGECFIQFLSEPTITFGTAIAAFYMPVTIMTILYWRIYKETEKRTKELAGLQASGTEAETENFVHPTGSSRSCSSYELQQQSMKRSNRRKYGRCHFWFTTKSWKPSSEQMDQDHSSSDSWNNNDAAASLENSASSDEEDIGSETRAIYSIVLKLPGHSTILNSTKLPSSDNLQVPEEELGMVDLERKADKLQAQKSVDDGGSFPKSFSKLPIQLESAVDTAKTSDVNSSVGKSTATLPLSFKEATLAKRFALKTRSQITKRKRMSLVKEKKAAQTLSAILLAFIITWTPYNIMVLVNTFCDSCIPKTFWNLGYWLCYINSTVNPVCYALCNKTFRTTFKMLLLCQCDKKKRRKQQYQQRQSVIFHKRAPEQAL

Sequence of C-C chemokine receptor type 4 (P51679 whole entry, looked up): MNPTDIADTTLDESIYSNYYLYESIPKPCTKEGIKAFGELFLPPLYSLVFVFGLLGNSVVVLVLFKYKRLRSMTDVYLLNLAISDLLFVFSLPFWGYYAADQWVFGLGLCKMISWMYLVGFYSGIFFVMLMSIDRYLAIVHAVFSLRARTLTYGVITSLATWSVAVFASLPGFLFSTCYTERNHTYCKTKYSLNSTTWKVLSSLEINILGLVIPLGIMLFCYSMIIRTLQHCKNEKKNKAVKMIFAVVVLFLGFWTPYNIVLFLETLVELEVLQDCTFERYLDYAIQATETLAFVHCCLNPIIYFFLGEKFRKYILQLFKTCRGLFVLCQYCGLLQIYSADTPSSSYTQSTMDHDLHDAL
T2 sequence (P41597 whole entry): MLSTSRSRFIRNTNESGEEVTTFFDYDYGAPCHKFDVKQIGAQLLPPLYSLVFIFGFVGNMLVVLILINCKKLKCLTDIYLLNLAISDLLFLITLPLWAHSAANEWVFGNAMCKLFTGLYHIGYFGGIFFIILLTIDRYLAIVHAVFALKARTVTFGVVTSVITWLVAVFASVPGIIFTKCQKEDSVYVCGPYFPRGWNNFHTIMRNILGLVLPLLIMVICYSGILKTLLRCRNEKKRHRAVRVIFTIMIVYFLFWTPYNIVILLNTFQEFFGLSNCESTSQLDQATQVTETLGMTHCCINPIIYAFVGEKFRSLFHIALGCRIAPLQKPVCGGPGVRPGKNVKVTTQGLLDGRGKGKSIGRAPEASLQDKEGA
T1 sequence (P61073 whole entry): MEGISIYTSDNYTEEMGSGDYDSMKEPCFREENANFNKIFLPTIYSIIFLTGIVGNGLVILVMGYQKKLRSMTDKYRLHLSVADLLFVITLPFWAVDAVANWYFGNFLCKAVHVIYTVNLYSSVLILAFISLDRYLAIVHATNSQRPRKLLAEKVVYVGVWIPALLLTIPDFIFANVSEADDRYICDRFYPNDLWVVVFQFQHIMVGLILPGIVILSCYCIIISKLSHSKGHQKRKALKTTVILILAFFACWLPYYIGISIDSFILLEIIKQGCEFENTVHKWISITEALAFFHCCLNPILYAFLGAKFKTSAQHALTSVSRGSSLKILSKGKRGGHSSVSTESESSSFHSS
T3 sequence (P51681 whole entry): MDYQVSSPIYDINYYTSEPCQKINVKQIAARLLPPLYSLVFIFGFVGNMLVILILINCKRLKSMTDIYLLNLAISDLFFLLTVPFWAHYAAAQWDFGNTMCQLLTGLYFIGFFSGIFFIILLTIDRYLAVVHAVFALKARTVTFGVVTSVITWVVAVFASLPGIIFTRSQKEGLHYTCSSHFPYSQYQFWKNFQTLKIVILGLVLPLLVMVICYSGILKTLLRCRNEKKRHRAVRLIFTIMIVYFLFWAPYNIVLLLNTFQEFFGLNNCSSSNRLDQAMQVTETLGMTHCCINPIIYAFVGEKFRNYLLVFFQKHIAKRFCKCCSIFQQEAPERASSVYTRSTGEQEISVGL
Sequence of Sigma non-opioid intracellular receptor 1 (Q99720 whole entry): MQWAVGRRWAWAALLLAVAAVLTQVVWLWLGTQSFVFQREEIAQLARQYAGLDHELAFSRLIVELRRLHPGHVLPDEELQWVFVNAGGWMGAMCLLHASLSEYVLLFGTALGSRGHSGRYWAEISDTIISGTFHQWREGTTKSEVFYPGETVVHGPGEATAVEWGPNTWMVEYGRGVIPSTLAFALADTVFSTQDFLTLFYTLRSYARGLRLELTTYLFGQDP

Row | Compound | IC50 [1] | IC50 [3] | IC50 [4] | IC50 [6] | IC50 [7] | IC50 [8] | IC50 [9] | IC50 [10] | Activity [2] | IC50 [5]
1 | CCCCN1C(=O)C(CC(C)C)NC(=O)C12CCN(CCCCCCc1ccccc1)CC2 (stereo unspecified) | 6.7 µM | > 10 µM | 0.27 µM | > 10 µM | > 10 µM | 0.038 µM |  |  | inactive | > 10 µM
2 | CC(C)C[C@H]1NC(=O)C2(CCN(Cc3ccccc3)CC2)N(Cc2ccccc2)C1=O | > 30 µM | > 30 µM | 7.6 µM | > 30 µM |  |  |  |  | inactive | 
3 | CCCN1C(=O)[C@H](CC(C)C)NC(=O)C12CCN(CCCCCCc1ccccc1)CC2 | > 10 µM | > 10 µM | 2 µM | > 10 µM |  |  |  |  | inactive | 
4 | CCCCN1C(=O)C(CC2CCCCC2)NC(=O)C12CCN(Cc1ccc(OC)cc1)CC2 (stereo unspecified) | > 30 µM | > 30 µM | 0.12 µM |  | > 30 µM | 0.0045 µM |  |  | inactive | > 30 µM
5 | CCCN1C(=O)C(CC(C)C)NC(=O)C12CCN(Cc1ccc(Oc3ccccc3)cc1)CC2 (stereo unspecified) | > 30 µM | > 30 µM | 0.5 µM | > 30 µM | > 30 µM | 0.017 µM |  |  | inactive | > 30 µM
6 | CCCN1C(=O)[C@@H](CC(C)C)NC(=O)C12CCN(CCCCCCc1ccccc1)CC2 | > 10 µM | > 10 µM | 3 µM | > 10 µM |  |  |  |  | inactive | 
7 | CCCCN1C(=O)C(CC2CCCCC2)NC(=O)C12CCN(Cc1ccc(Oc3ccccc3)cc1)CC2 (stereo unspecified) | > 10 µM | > 10 µM | 0.17 µM |  | > 10 µM | 0.0061 µM |  |  | inactive | > 10 µM
8 | CCCCN1C(=O)C(CC(C)C)NC(=O)C12CCN(Cc1ccccc1)CC2 (stereo unspecified) | > 30 µM | > 30 µM | 0.9 µM | > 30 µM | > 10 µM | 0.56 µM |  |  | inactive | 
9 | CC(C)C[C@@H]1NC(=O)C2(CCN(Cc3ccccc3)CC2)N(Cc2ccccc2)C1=O | > 30 µM | > 30 µM | 3.2 µM | > 30 µM |  |  |  |  | inactive | 

Now from value to compound, other results behind:

Row | IC50 [1] | IC50 [3] | IC50 [4] | IC50 [6] | IC50 [7] | IC50 [8] | IC50 [9] | IC50 [10] | Compound | Activity [2] | IC50 [5]
10 | > 10 µM | > 10 µM | 0.27 µM | > 10 µM | > 10 µM | 0.86 µM |  |  | CCCN1C(=O)[C@@H](CC2CCCCC2)NC(=O)C12CCN(CCCCCCc1ccccc1)CC2 | inactive | 
11 | > 10 µM | > 10 µM | 0.02 µM |  | > 10 µM | 0.0025 µM | 0.183 µM | 2.07 µM | CCCCN1C(=O)C(CC2CCCCC2)NC(=O)C12CCN(Cc1ccc3c(c1)OCCO3)CC2 (stereo unspecified) | inactive | > 10 µM
12 | > 10 µM | > 10 µM | 0.12 µM |  | > 10 µM | 0.083 µM |  |  | CCCCN1C(=O)C(CC(C)C)NC(=O)C12CCN(Cc1ccc(Oc3ccccc3)cc1)CC2 (stereo unspecified) | inactive | > 10 µM
13 | > 10 µM | > 10 µM | 0.3 µM | > 10 µM | > 10 µM | 0.61 µM |  |  | CCCN1C(=O)[C@H](CC2CCCCC2)NC(=O)C12CCN(CCCCCCc1ccccc1)CC2 | inactive | 
14 | > 10 µM | > 10 µM | 0.17 µM |  | > 10 µM | 0.02 µM |  |  | CCCCN1C(=O)C(CC(C)C)NC(=O)C12CCN(Cc1ccc3c(c1)OCCO3)CC2 (stereo unspecified) | inactive | > 10 µM
15 | > 10 µM | > 10 µM | 0.05 µM |  | > 10 µM | 0.011 µM |  |  | C=CCOc1ccc(CN2CCC3(CC2)C(=O)NC(CC2CCCCC2)C(=O)N3CCCC)cc1 (stereo unspecified) | inactive | > 10 µM
